test: Inhibition of GST tagged PDE2 (unknown origin) assessed as reduction in FAM-cAMP hydrolysis pre-incubated for 5 mins before FAM-cAMP addition and measured after 30 mins by IMAP assay; parameters: species or system Homo sapiens
Summary of the method: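 Compound added from 1 mM DMSO stock, 5 min at rt. FAM-cAMP then added at 200 nM final, 30 min at rt. Stopped with IMAP Tb binding reagent, 1 h at rt. Plate reader read-out gives pIC50, run in quadruplicate.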

Row | pIC50 | SMILES
1 | 9.52 | Cc1nc2ccc(C(=O)NCC(C)C)cc2n2c(-c3ccccc3Cl)nnc12
2 | 8.88 | Cc1nc2ccc(C(=O)NCC(C)C)cc2n2c(-c3cc(OC(C)(C)C)ccc3Cl)nnc12
3 | 8.93 | Cc1nc2ccc(C(=O)NCC(C)C)cc2n2c(-c3cc(OC(C)C)ccc3Cl)nnc12
4 | 9.29 | Cc1nc2ccc(C(=O)NCC(C)C)cc2n2c(-c3cc(OCC(C)C)ccc3Cl)nnc12
5 | 9.46 | Cc1nc2ccc(C(=O)NC(C)C)cc2n2c(-c3cc(OCC(C)C)ccc3Cl)nnc12
6 | 9.17 | Cc1nc2ccc(C(=O)NC(C)C)cc2n2c(-c3cc(F)ccc3Cl)nnc12
7 | 9.42 | COc1ccc(Cl)c(-c2nnc3c(C)nc4ccc(C(=O)NCC(C)C)cc4n23)c1
8 | 8.96 | COc1ccc(Cl)c(-c2nnc3c(C)nc4ccc(C(=O)NC(C)C)cc4n23)c1
9 | 9.77 | Cc1nc2ccc(C(=O)NC34CC5CC(CC(C5)C3)C4)cc2n2c(-c3ccccc3Cl)nnc12
10 | 7.58 | Cc1nc2ccc(C(=O)NC34CC5CC(CC(C5)C3)C4)cc2n2c(-c3cc(OC(C)(C)C)ccc3Cl)nnc12
11 | 7.94 | Cc1nc2ccc(C(=O)NC34CC5CC(CC(C5)C3)C4)cc2n2c(-c3cc(OC(C)C)ccc3Cl)nnc12
12 | 9.58 | Cc1nc2ccc(C(=O)NC34CC5CC(CC(C5)C3)C4)cc2n2c(-c3cc(F)ccc3Cl)nnc12
13 | 9.47 | Cc1nc2ccc(C(=O)NC(C)(C)C)cc2n2c(-c3ccccc3Cl)nnc12
14 | 9.1 | Cc1nc2ccc(C(=O)NC(C)C)cc2n2c(-c3cc(OC(C)(C)C)ccc3Cl)nnc12
15 | 9.16 | CNC(=O)c1ccc2nc(C)c3nnc(-c4cc(OC(C)(C)C)ccc4Cl)n3c2c1
16 | 8.99 | Cc1nc2ccc(C(=O)NC(C)C)cc2n2c(-c3cc(OC(C)C)ccc3Cl)nnc12
17 | 9.16 | CNC(=O)c1ccc2nc(C)c3nnc(-c4cc(OC(C)C)ccc4Cl)n3c2c1
18 | 9.61 | CNC(=O)c1ccc2nc(C)c3nnc(-c4cc(OCC(C)C)ccc4Cl)n3c2c1
19 | 9.37 | Cc1nc2ccc(C(=O)NCC(C)C)cc2n2c(-c3cc(F)ccc3Cl)nnc12
20 | 8.55 | CNC(=O)c1ccc2nc(C)c3nnc(-c4ccccc4Cl)n3c2c1
21 | 8.74 | CNC(=O)c1ccc2nc(C)c3nnc(-c4cc(OC)ccc4Cl)n3c2c1
22 | 8.69 | CNC(=O)c1ccc2nc(C)c3nnc(-c4cc(F)ccc4Cl)n3c2c1
23 | 8.75 | Cc1nc2ccc(C(=O)NC(C)(C)C)cc2n2c(-c3cc(OCC(C)C)ccc3Cl)nnc12
24 | 9 | COc1ccc(Cl)c(-c2nnc3c(C)nc4ccc(C(=O)NC(C)(C)C)cc4n23)c1
25 | 8.3 | Cc1nc2ccc(C(=O)NC(C)(C)C)cc2n2c(-c3cc(OC(C)C)ccc3Cl)nnc12
26 | 9.3 | Cc1nc2ccc(C(=O)NC(C)(C)C)cc2n2c(-c3cc(F)ccc3Cl)nnc12
27 | 8.35 | Cc1nc2ccc(C(=O)NC(C)(C)C)cc2n2c(-c3cc(OC(C)(C)C)ccc3Cl)nnc12
28 | 7.74 | Cc1nc2ccc(C(=O)NC34CC5CC(CC(C5)C3)C4)cc2n2c(-c3cc(OCC(C)C)ccc3Cl)nnc12
29 | 9.49 | COc1ccc(Cl)c(-c2nnc3c(C)nc4ccc(C(=O)NC56CC7CC(CC(C7)C5)C6)cc4n23)c1
30 | 9.57 | Cc1nc2ccc(C(=O)NC(C)C)cc2n2c(-c3ccccc3Cl)nnc12

From ChEMBL document CHEMBL4145676, “Mathematical and Structural Characterization of Strong Nonadditive Structure-Activity Relationship Caused by Protein Conformational Changes” (J Med Chem, 2018)
